Bioassay records (PubChem BioAssay)
C8 TRAIL sens: caspase-8 TRAIL sensitization. inhibition (viability loss, TRAIL sensitization), % at 10 µM. NB7+C8 cells + TRAIL, ATPlite viability luminescence. 1% of 360,000 active. AID 624354;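 active means compounds causing at least 50% loss of cell viability in the single-dose screen, relative to plate controls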
FLuc act counter: firefly luciferase counter-screen for stimulation assays | P08659 | ATPlite luciferase biochemical, luminescence, 10 min; 0 = ATP-free wells, 1 = DMSO control | activation factor at 10 µM | 200,000 tested, under 10 active;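 active means luciferase activation factor, scaled between plate controls, of at least 2 with compound at 10 µM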
Target sequence (P08659 whole entry, looked up): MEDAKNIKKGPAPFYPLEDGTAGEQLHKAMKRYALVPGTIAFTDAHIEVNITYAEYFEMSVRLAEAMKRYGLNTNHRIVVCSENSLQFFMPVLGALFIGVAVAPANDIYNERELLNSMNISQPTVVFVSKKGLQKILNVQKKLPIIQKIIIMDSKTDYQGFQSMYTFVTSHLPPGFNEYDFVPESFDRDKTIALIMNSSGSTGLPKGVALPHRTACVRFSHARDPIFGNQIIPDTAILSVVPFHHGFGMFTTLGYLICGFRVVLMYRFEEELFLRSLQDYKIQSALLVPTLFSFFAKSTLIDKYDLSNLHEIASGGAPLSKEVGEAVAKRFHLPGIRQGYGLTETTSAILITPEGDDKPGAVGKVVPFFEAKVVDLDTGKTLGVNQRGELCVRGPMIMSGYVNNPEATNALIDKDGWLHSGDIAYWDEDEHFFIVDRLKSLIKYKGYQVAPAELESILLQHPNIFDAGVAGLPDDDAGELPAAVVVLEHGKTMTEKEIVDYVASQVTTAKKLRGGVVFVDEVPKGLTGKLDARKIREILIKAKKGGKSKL
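System: Luciferase/luciferin detection reagent, cell-free biochemical luciferase assay | Medium: PBS buffer for ATP | Dosing: Test compounds dosed from 2 mM stocks in 100% DMSO | Timing: 10 min at ambient temperature | Signal: Luminescence measurement of luciferase light output | Evaluation: Luciferase activation, seen as luminescence increase over controls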
APP 5'UTR act: activates APP 5'UTR luciferase reporter. SH-SY5Y APP 5'UTR luciferase reporter, luminescence; zero percent = DMSO vehicle wells. activation, % at 2 µM. 1% of 190,000 active. AID 1276;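 active means activation above a set limit, based on mean plus 3 SD of controls, cut at about 140% in these data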
NF-kB neuron act: NF-kB expression increase, human neuronal cells; AID 1239; NF-kB reporter expression; active compounds read high; 1.6% of 190,000 active; fold change at 12.5 µM; in the data active means fold change above about 3.3
FLuc inhib CS: inhibits firefly luciferase, flagging false hits in luciferase inhibition screens; inhibition, % at 10 µM; AID 1006; ATPLite firefly luciferase biochemical luminescence, 10 min; P08659; 1.5% of 200,000 active;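 active means inhibition above about 50% when tested at 10 µM, limit read from the data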
PPC-1+TRAIL kill: compounds killing PPC-1 cancer cells with TRAIL present (potentiator screen, no TRAIL-free arm) | PPC-1 cells + TRAIL, ATPLite viability luminescence | cell killing (% activity), % at 4 µM or 5 µM | 0.41% of 220,000 active;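 active means cell killing above 50% in the first pass at 4 µM, then a duplicate retest at 5 µM averaging 50% or more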;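 further: plate controls were cells with TRAIL plus DMSO for no effect and medium-only wells lacking cells for full effect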
* = called active by the depositor; nt = no result given. Only some compounds are listed: those with a hit (about 2.2% of all), similar ones and a draw of the others.

SMILES	C8 TRAIL sens	FLuc act counter	APP 5'UTR act	NF-kB neuron act	FLuc inhib CS	PPC-1+TRAIL kill
Cc1ccccc1-n1c(C)nnc1SCc1nc2ccccc2s1	2	0.8	141*	1.5	22	-7
CC1CCC(NC(=O)C2CCC(CNS(=O)(=O)c3ccc4c(c3)C(C)(C)C(=O)N4C)CC2)CC1 (centres undefined)	-4	nt	nt	nt	nt	nt
CC(C)c1cc(C(=O)N/N=C/c2ccoc2)cs1	9	nt	nt	nt	nt	nt
CC(C)Cc1ccc(-c2cc3nc(NCCc4ccc(S(N)(=O)=O)cc4)ccn3n2)cc1	21	nt	nt	nt	nt	nt
COC(=O)c1ccc(CSc2nc3c(c(=O)[nH]2)CCC3)cc1	22	nt	nt	nt	nt	nt
O=C(N[C@@H]1CC[C@@H](CCNC(=O)C2CCOCC2)O[C@@H]1CO)c1ccncc1	3	nt	nt	nt	nt	nt
COCCNC(=S)N/N=C(\C)c1ccccc1OC	-1	1.1	-15	1.2	-6	-13
COc1ccc(C(=O)O/N=C(\N)c2ccc(OC)c(OC)c2)c(OC)c1	17	nt	nt	nt	nt	nt
CN(C)/C=C/C(=O)c1cnc(-c2ccc(Cl)cc2)s1	29	0.5	115	3.9*	53*	7
CSc1ccc(-c2cc(=O)c3ccccc3o2)cc1	37	0.7	142*	3.1	35	33
CC1(C(=O)NCc2cccs2)Cc2c(-c3ccc4c(c3)OCO4)ccnc2O1 (centres undefined)	10	nt	nt	nt	nt	nt
Cc1cc(NC(=O)c2ccc(Cl)cc2)cc(C)c1OCC(=O)N1CCOCC1	54*	nt	nt	nt	nt	nt
COc1ccc(NC(=O)CSc2nc3[nH]ncc3c(=O)n2-c2ccccc2OC)cc1OC	-16	1	4	1.2	-1	71*
O=C(COC(=O)c1ccc(Cl)c([N+](=O)[O-])c1)NC1CCCC1	1	nt	nt	nt	nt	nt
COc1ccc(CNC[C@H]2O[C@@H](n3ccc(=O)[nH]c3=O)[C@H](O)[C@@H]2O)cc1	5	nt	nt	nt	nt	nt
Fc1ccc(-n2ncc3c(SCc4cccnc4)ncnc32)cc1	19	0.7	90	3.4*	28	-3
COC(=O)/C(=C\C(=O)c1ccccc1)Nc1ccc(OC)cc1	0	nt	nt	nt	nt	-4
CCOc1cc(/C=N\NC(=O)CC(=O)NCCc2ccccc2)ccc1O	3	1.1	-29	1.1	-6	8
CCn1c(C)cc(/C=C2/SC(=S)NC2=O)c1C	-8	0.5	8	1.4	52*	-7
CN1C(=O)[C@@](O)(c2cn(C)c3ccccc23)c2cc(Br)ccc21	2	nt	nt	nt	nt	nt
Cn1c(N)c(C(=O)COC(=O)c2cc(S(=O)(=O)N3CCOCC3)ccc2F)c(=O)n(C)c1=O	64*	nt	nt	nt	nt	nt
CC(=O)OC(/C(O)=C(\C#N)c1nc2ccccc2[nH]1)c1ccccc1 (centres undefined)	-8	1	18	3.6*	-4	-9
COc1ccc(Nc2nc(N)nc(CN3CCOCC3)n2)cc1	5	1	3	1.3	1	23
CCOc1cc(C=NNC(=O)N(c2ccccc2)c2ccccc2)ccc1O	63*	nt	nt	nt	nt	nt
O=C(/C=C/c1ccnc2ccccc12)c1cccs1	31	0	183*	1	96*	26
SMILES	C8 TRAIL sens	FLuc act counter	APP 5'UTR act	NF-kB neuron act	FLuc inhib CS	PPC-1+TRAIL kill
CC1(C(=O)NCc2cccc(Cl)c2)Cc2c(-c3ccc4c(c3)OCO4)ccnc2O1 (centres undefined)	27	nt	nt	nt	nt	nt
O=c1[nH]c(N/N=C\c2ccc(F)cc2)nc2ccccc12	44	0.4	189*	4.1*	64*	29
CCCC(=O)NC(c1ccccc1OC)c1ccc2cccnc2c1O (centres undefined)	16	1	-75	4.7*	-5	44
COc1ccccc1-c1noc(-c2cccs2)n1	17	0.7	101	3.8*	33	-2
O=C(Nc1ccc2nn(-c3ccccc3)nc2c1)c1cccnc1	-3	1.1	51	1.3	-6	18
Cc1ccc(-n2c(C)cc(C(=O)CSc3nncs3)c2C)cc1	36	0.5	139*	5.4*	54*	21
Cc1ccccc1NC(=O)Cn1nnc(C(=O)NCc2ccco2)c1N	-14	1	15	1.3	-4	0
COc1cc(NC(=O)COc2ccc(-n3ccnc3)cc2)cc(OC)c1	0	1	13	1.1	-2	21
CC(=O)Nc1ccc(CNc2nc3cc(-c4ccsc4)sc3c(=O)n2C)cc1	21	nt	nt	nt	nt	nt
Oc1c(N=Nc2ccc(F)cc2)ccc2ccccc12	53*	nt	nt	nt	nt	nt
Cc1cc(NC(=O)c2ccc(Cl)cc2)no1	41	0.4	126	2.9	59*	20
CC(=O)Nc1ccc(-c2csc(Nc3ccc(Cl)cn3)n2)cc1	21	1	28	1.2	-3	21
COc1cccc(CNC(=O)Cc2ccc(NC(=O)C3=C(C)OCCS3)cc2)c1	56*	nt	nt	nt	nt	nt
Fc1ccccc1Nc1nc2c(s1)CCc1ccccc1-2	nt	0.9	164*	7.8*	13	19
COc1cc(/C=N/NC(=O)COc2ccc(C)cc2)ccc1OC(=O)c1cccs1	57*	1.1	8	0.92	-5	45
COc1ccc(-c2cc(C(=O)N/N=C(\C)c3cccnc3)c3ccccc3n2)c(OC)c1	13	nt	nt	nt	nt	nt
O=C(O)c1ccc(-c2cccc(-c3nn4c(=O)cc(N5CCNCC5)nc4s3)c2)cc1	-12	nt	nt	nt	nt	nt
CC(=O)Nc1ccc(-c2ccnc3c2CC(C)(C(=O)Nc2ccc4c(c2)OCO4)O3)cc1 (centres undefined)	14	nt	nt	nt	nt	nt
CSc1cccc(NC(=O)c2ccccn2)c1	nt	0.5	90	2.6	51*	19
COc1ccc(/C=C2/CCC(CN3CCOCC3)C2=O)cc1 (centres undefined)	80*	nt	nt	nt	nt	nt
CCOC(=O)[C@]12CCC=C1N(Cc1ccc(Cl)cc1Cl)C(=O)[C@H](CC(=O)N1CCOCC1)C2	-1	nt	nt	nt	nt	nt
O=C(CSc1nc2[nH]c(=O)cc(O)c2s1)Nc1nncs1	-7	nt	nt	nt	nt	nt
CCC(=O)c1ccc2c(c1)OCCO2	7	nt	nt	nt	nt	29
Cc1ccc(C(=O)NCCSC(C)(C)C)cc1	-9	0.9	125	4.1*	13	-6
O=C(O)c1cccc(N/N=C/c2ccc(F)c(F)c2)c1	-1	0.9	118	1	12	20
c1c2c(cc3sc(N4CCOCC4)nc13)OCO2	21	0.4	92	3.2	56*	38
O=C(Oc1ccc2ccccc2c1Cl)N1CCCCCC1	53*	0.5	133	5.1*	47	17
CCc1ccc(/C=C2\SC(=S)N(CCC(=O)N3CCN(C)CC3)C2=O)cc1	5	0.6	-9	3.3*	39	16
O=C1NC[C@@H](CCCCN2C[C@H](Cc3ccc(O)cc3)N(CCc3ccccc3)C(=O)C2=O)N(CC2CCCCC2)C1=O	3	nt	nt	nt	nt	nt
